Values after ≈ are worked out from the molar mass of the structure shown. Active and inactive are the calls of the source. The calls are words filed in the database; no cut-off is given here. Where a SMILES comes first, the peptide text is derived from it. The star is where a group is joined. Octanoyl = CCCCCCCC(=O)*
What was measured:
[1] = Hemolytic activity in human RBC after 1 hr; type: ADME, cell-based; details: erythrocyte
Outline: (§1)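 Fresh EDTA-collected human RBCs washed four times in Tris-buffered saline (10 mM Tris, 150 mM NaCl, pH 7.2) and used at 4% v/v, mixed 1:1 with two-fold serially diluted peptide (top 100 µg/ml before mixing). Incubated at 37 °C for 1 h and centrifuged; supernatant hemoglobin read at 540 nm. Buffer and 1% Triton-X served as negative and positive controls. Percent hemolysis = (A−A_N)/(A_P−A_N)×100. Run in duplicate.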

Escherichia coli [2] = assay: Antibacterial activity against Escherichia coli NCIM 2065 after 18 to 20 hrs by broth dilution assay; type: functional
Outline: (§2)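 Two-fold serial dilutions in Mueller-Hinton broth, run in triplicate. Overnight 37 °C cultures diluted to 10⁶ CFU/mL and added 1:1 to the peptide, then incubated at 37 °C for 18-20 h. Growth was read as absorbance at 492 nm against no-peptide controls. MIC taken as the lowest concentration giving complete inhibition or killing. Reproducible across three independent triplicates.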

Candida albicans [3] = assay: Antifungal activity against Candida albicans NCIM 3471 after 48 to 72 hrs; type: functional
Outline: (§3)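 Peptide in water was serially diluted two-fold in potato dextrose broth and mixed 1:1 with yeast suspension at 2×10³ CFU/ml. Incubated at 25 °C for 48-72 h, with growth read as absorbance at 620 nm against a peptide-free culture. MIC was the lowest concentration giving complete growth inhibition. Run in triplicate.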

Escherichia coli [4] = assay: Antibacterial activity against Escherichia coli K-12 NCIM 2563 after 18 to 20 hrs by broth dilution assay; type: functional; outline: as §2
Salmonella typhimurium = assay: Antibacterial activity against Salmonella typhimurium NCIM 2501 after 18 to 20 hrs by broth dilution assay; type: functional, Salmonella enterica subsp. enterica serovar Typhimurium; details: Salmonella enterica; outline: as §2
Pseudomonas aeruginosa = assay: Antibacterial activity against Pseudomonas aeruginosa NCIM 5029 after 18 to 20 hrs by broth dilution assay; type: functional; outline: as §2
Klebsiella pneumoniae = assay: Antibacterial activity against Klebsiella pneumoniae NCIM 2957 after 18 to 20 hrs by broth dilution assay; type: functional; outline: as §2
Cryptococcus neoformans = assay: Antifungal activity against Cryptococcus neoformans NCIM 3542 after 48 to 72 hrs; type: functional; outline: as §3
Candida albicans [5] = assay: Antifungal activity against Candida albicans NCIM 3471 assessed as disruption of cell membrane by atomic force microscopic analysis; type: functional, organism-based
Outline: (§4)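 E. coli grown in MHB and C. albicans in potato dextrose broth were pelleted and resuspended in deionized water. Cells incubated with 50 µM peptide at 37 °C for 1 h, dried 30 min at 25 °C on poly-L-lysine glass, and imaged by AFM in intermittent contact mode. Peptide-free cells served as control.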

Staphylococcus aureus = assay: Antibacterial activity against Staphylococcus aureus NCIM 5021 after 18 to 20 hrs by broth dilution assay; type: functional; outline: as §2
Escherichia coli [6] = assay: Antibacterial activity against Escherichia coli K-12 NCIM 2563 assessed as disruption of cell membrane at 50 uM after 1 hr by atomic force microscopic analysis; type: functional, organism-based; outline: as §4
Nakaseomyces glabratus = assay: Antifungal activity against Candida glabrata NCIM 3237 after 48 to 72 hrs; type: functional; outline: as §3
Saccharomyces cerevisiae = assay: Antifungal activity against Saccharomyces cerevisiae NCIM 3454 after 48 to 72 hrs; type: functional; outline: as §3
Escherichia coli [7] = assay: Antibacterial activity against Escherichia coli expressing pUC19 plasmid assessed as disruption of cytoplasmic membrane at 20 ug/mL after 1 hr by beta-galactosidase leakage assay; type: functional, organism-based
Outline: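 E. coli TOP10 transformed with pUC19 (lacZ) grown in LB with 100 µg/ml ampicillin at 37 °C to A660 0.6, then washed three times. Peptide stock (200 µg/ml) added 1:10 to cells and incubated at 37 °C for 1 h. After centrifugation, supernatant was mixed with 4-methylumbelliferyl substrate and fluorescence followed for 1 h. Initial velocities used; water blank; triplicates.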

[8] = Hemolytic activity in human RBC at 100 ug/ml after 1 hr; type: ADME, cell-based; details: erythrocyte; outline: as §1
Escherichia coli [9] = assay: Antibacterial activity against Escherichia coli K-12 NCIM 2563 at 50 uM after 60 mins by FITC uptake assay; type: functional, organism-based
Outline: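 E. coli grown in MHB to OD 0.6, washed, and suspended at 2×10⁷ cfu/ml in 10 mM sodium phosphate pH 7.4. Cells incubated with 50 µM peptide at 37 °C for 60 min, then immobilized on poly-L-lysine slides for 50 min at 30 °C. FITC (10 µg/ml) added, slides washed, and cells examined by fluorescence microscopy. Solvent-treated control.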

| Compound | MIC (Escherichia coli [2]) | MIC (Candida albicans [3]) | MIC (Escherichia coli [4]) | MIC (Salmonella typhimurium) | MIC (Pseudomonas aeruginosa) | MIC (Klebsiella pneumoniae) | MIC (Cryptococcus neoformans) | MIC (Staphylococcus aureus) | MIC (Nakaseomyces glabratus) | MIC (Saccharomyces cerevisiae) | HD10 [1] | Activity (Candida albicans [5]) | Activity (Escherichia coli [6]) | Activity (Escherichia coli [7]) | Activity [8] | Activity (Escherichia coli [9]) |
| --- | --- | --- | --- | --- | --- | --- | --- | --- | --- | --- | --- | --- | --- | --- | --- | --- |
| CCCCCCCCCCCC(=O)N[C@@H](C)/C=C/C(=O)N[C@@H](CCCNC(=N)N)C(=O)N[C@@H](C)/C=C/C(=O)N[C@@H](CCCNC(=N)N)C(N)=O | 12.5 µg/mL (≈ 17.7 µM) | 3.12 µg/mL (≈ 4.42 µM) | 12.5 µg/mL (≈ 17.7 µM) | 3.12 µg/mL (≈ 4.42 µM) | 3.12 µg/mL (≈ 4.42 µM) | 6.25 µg/mL (≈ 8.85 µM) | 12.5 µg/mL (≈ 17.7 µM) | 6.25 µg/mL (≈ 8.85 µM) | 6.25 µg/mL (≈ 8.85 µM) | 3.12 µg/mL (≈ 4.42 µM) | 22 µg/mL | Active | Active | – | – | – |
| CCCCCCCC(=O)N[C@@H](C)/C=C/C(=O)N[C@@H](CCCCN)C(=O)N[C@@H](C)/C=C/C(=O)N[C@@H](CCCCN)C(N)=O | > 100 µg/mL | > 100 µg/mL | > 100 µg/mL | > 100 µg/mL | > 100 µg/mL | > 100 µg/mL | > 100 µg/mL | > 100 µg/mL | 50 µg/mL (≈ 84.2 µM) | > 100 µg/mL | 58 µg/mL | Active | Active | – | – | – |
| CCCCCCCC(=O)N[C@H](/C=C/C(=O)N[C@@H](CCCCN)C(=O)N[C@H](/C=C/C(=O)N[C@@H](CCCCN)C(N)=O)Cc1ccc(O)cc1)Cc1ccc(O)cc1 | 25 µg/mL (≈ 32.1 µM) | 12.5 µg/mL (≈ 16.1 µM) | 25 µg/mL (≈ 32.1 µM) | 50 µg/mL (≈ 64.3 µM) | 50 µg/mL (≈ 64.3 µM) | 50 µg/mL (≈ 64.3 µM) | 25 µg/mL (≈ 32.1 µM) | 50 µg/mL (≈ 64.3 µM) | 25 µg/mL (≈ 32.1 µM) | 12.5 µg/mL (≈ 16.1 µM) | 54 µg/mL | Active | Active | – | – | – |
| CCCCCCCCCCCC(=O)N[C@H](/C=C/C(=O)N[C@@H](CCCCN)C(=O)N[C@H](/C=C/C(=O)N[C@@H](CCCCN)C(N)=O)Cc1ccccc1)Cc1ccccc1 | 25 µg/mL (≈ 31.2 µM) | 3.12 µg/mL (≈ 3.89 µM) | 25 µg/mL (≈ 31.2 µM) | 25 µg/mL (≈ 31.2 µM) | 25 µg/mL (≈ 31.2 µM) | 25 µg/mL (≈ 31.2 µM) | 6.25 µg/mL (≈ 7.79 µM) | 25 µg/mL (≈ 31.2 µM) | 6.25 µg/mL (≈ 7.79 µM) | 6.25 µg/mL (≈ 7.79 µM) | < 1.56 µg/mL | Active | Active | – | – | – |
| CCCCCCCC(=O)N[C@H](/C=C/C(=O)N[C@@H](CCCCN)C(=O)N[C@H](/C=C/C(=O)N[C@@H](CCCCN)C(N)=O)C(C)C)CC(C)C | 12.5 µg/mL (≈ 18.8 µM) | 25 µg/mL (≈ 37.7 µM) | – | 50 µg/mL (≈ 75.3 µM) | 50 µg/mL (≈ 75.3 µM) | 25 µg/mL (≈ 37.7 µM) | 6.25 µg/mL (≈ 9.41 µM) | 50 µg/mL (≈ 75.3 µM) | 50 µg/mL (≈ 75.3 µM) | 50 µg/mL (≈ 75.3 µM) | – | Active | Active | – | – | – |

Second part, led by results:

| MIC (Escherichia coli [2]) | MIC (Candida albicans [3]) | MIC (Escherichia coli [4]) | MIC (Salmonella typhimurium) | MIC (Pseudomonas aeruginosa) | MIC (Klebsiella pneumoniae) | MIC (Cryptococcus neoformans) | MIC (Staphylococcus aureus) | MIC (Nakaseomyces glabratus) | MIC (Saccharomyces cerevisiae) | Compound | HD10 [1] | Activity (Candida albicans [5]) | Activity (Escherichia coli [6]) | Activity (Escherichia coli [7]) | Activity [8] | Activity (Escherichia coli [9]) |
| --- | --- | --- | --- | --- | --- | --- | --- | --- | --- | --- | --- | --- | --- | --- | --- | --- |
| 6.25 µg/mL (≈ 9.62 µM) | 3.12 µg/mL (≈ 4.8 µM) | 6.25 µg/mL (≈ 9.62 µM) | 6.25 µg/mL (≈ 9.62 µM) | 6.25 µg/mL (≈ 9.62 µM) | 3.12 µg/mL (≈ 4.8 µM) | 6.25 µg/mL (≈ 9.62 µM) | 6.25 µg/mL (≈ 9.62 µM) | 6.25 µg/mL (≈ 9.62 µM) | 3.12 µg/mL (≈ 4.8 µM) | CCCCCCCCCCCC(=O)N[C@@H](C)/C=C/C(=O)N[C@@H](CCCCN)C(=O)N[C@@H](C)/C=C/C(=O)N[C@@H](CCCCN)C(N)=O | 48 µg/mL | Active | Active | inactive | – | – |
| > 100 µg/mL | > 100 µg/mL | > 100 µg/mL | > 100 µg/mL | > 100 µg/mL | > 100 µg/mL | > 100 µg/mL | > 100 µg/mL | > 100 µg/mL | > 100 µg/mL | CCCCCCCC(=O)N[C@@H](CC(C)C)C(=O)N[C@@H](CCCCN)C(=O)N[C@H](C(=O)N[C@@H](CCCCN)C(N)=O)C(C)C (Octanoyl-LKVK-NH2) | – | Active | Active | – | Non-toxic | – |
| > 100 µg/mL | > 100 µg/mL | > 100 µg/mL | > 100 µg/mL | > 100 µg/mL | > 100 µg/mL | > 100 µg/mL | > 100 µg/mL | > 100 µg/mL | > 100 µg/mL | CCCCCCCC(=O)N[C@@H](C)/C=C/C(=O)N[C@@H](CCCNC(=N)N)C(=O)N[C@@H](C)/C=C/C(=O)N[C@@H](CCCNC(=N)N)C(N)=O | 52 µg/mL | Active | Active | – | – | – |
| 6.25 µg/mL (≈ 7.49 µM) | 1.56 µg/mL (≈ 1.87 µM) | 6.25 µg/mL (≈ 7.49 µM) | 3.12 µg/mL (≈ 3.74 µM) | 3.12 µg/mL (≈ 3.74 µM) | 3.12 µg/mL (≈ 3.74 µM) | 6.25 µg/mL (≈ 7.49 µM) | 3.12 µg/mL (≈ 3.74 µM) | 3.12 µg/mL (≈ 3.74 µM) | 3.12 µg/mL (≈ 3.74 µM) | CCCCCCCCCCCC(=O)N[C@H](/C=C/C(=O)N[C@@H](CCCCN)C(=O)N[C@H](/C=C/C(=O)N[C@@H](CCCCN)C(N)=O)Cc1ccc(O)cc1)Cc1ccc(O)cc1 | 2.5 µg/mL | Active | Active | Active | – | Active |
| > 100 µg/mL | > 100 µg/mL | > 100 µg/mL | > 100 µg/mL | > 100 µg/mL | > 100 µg/mL | > 100 µg/mL | > 100 µg/mL | > 100 µg/mL | > 100 µg/mL | CC(=O)N[C@H](/C=C/C(=O)N[C@@H](CCCCN)C(=O)N[C@H](/C=C/C(=O)N[C@@H](CCCCN)C(N)=O)Cc1ccccc1)Cc1ccccc1 | – | Active | Active | – | Non-toxic | – |
| 1.56 µg/mL (≈ 2.09 µM) | 3.12 µg/mL (≈ 4.18 µM) | 1.56 µg/mL (≈ 2.09 µM) | 3.12 µg/mL (≈ 4.18 µM) | 3.12 µg/mL (≈ 4.18 µM) | 3.12 µg/mL (≈ 4.18 µM) | 3.12 µg/mL (≈ 4.18 µM) | 3.12 µg/mL (≈ 4.18 µM) | 3.12 µg/mL (≈ 4.18 µM) | 3.12 µg/mL (≈ 4.18 µM) | CCCCCCCC(=O)N[C@H](/C=C/C(=O)N[C@@H](CCCCN)C(=O)N[C@H](/C=C/C(=O)N[C@@H](CCCCN)C(N)=O)Cc1ccccc1)Cc1ccccc1 | 16 µg/mL | Active | Active | Active | – | Active |
